Test [1] has as its system HCT-116. In words: Antiproliferative activity against human HCT116 cells after 48 hrs by MTS assay. It is filed as functional, cell-based. The conditions noted are these: HCT-116, 48 h. The procedure, abridged: (§1)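 Cells grown in RPMI 1640 with 9% FBS at 37°C, 5% CO2. 3000-10000 cells/well were left to attach 12 h, then given compound at five concentrations, or DMSO as vehicle control, for 48 h. MTS was added for 3 h at 37°C and absorbance read at 490 nm. IC50 (50% growth inhibition) was taken from triplicate dose-response curves.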

In the next test the test system is PC-3. In words: Antiproliferative activity against human PC3 cells after 48 hrs by MTS assay. It counts as functional, cell-based. As to conditions: PC-3, 48 h. The gist of the method: as §1
The next test relates to NCI-H1299. In words: Antiproliferative activity against human H1299 cells after 48 hrs by MTS assay. It counts as functional, cell-based. The conditions noted are these: NCI-H1299, 48 h. The gist of the method: as §1
The next test concerns the target Pyruvate kinase PKM (Homo sapiens, UniProt P14618). Description: Activation of N-terminal His -tagged human PKM2 expressed in Escherichia coli BL21 using PEP as substrate measured at 30 secs intervals for between 3 and 6 mins by fluorescent pyruvate kinase-lactate dehydrogenase coupled assay.
The next test relates to HeLa. Description: Antiproliferative activity against human HeLa cells after 48 hrs by MTS assay. It is filed as functional, cell-based. The gist of the method:
as §1
In general terms: Tetrazolium assays rely on reduction of a dye to a coloured formazan, in cell work by metabolically active cells.

Test [2] is described as follows: Antiproliferative activity against HELF after 48 hrs by MTS assay. Details: species or system Homo sapiens. The gist of the method:
as §1

The subject of test [3] is HCT-116. Description: Cell cycle arrest in human HCT116 cells assessed as accumulation at G2/M phase at 5 uM after 8 to 12 hrs by propidium iodide staining-based flow cytometric method (reference value: 21.28%). It counts as functional. The procedure, abridged:
(§2)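 HCT116 cells were exposed to DMSO or compound at 1.25, 2.5 or 5 μM; exposure is given as 8 h in the text and 12 h in the methods. Cells were harvested, washed twice in PBS and fixed in ice-cold ethanol at -4°C overnight. They were stained with propidium iodide (50 μg/mL) containing 0.1% RNase for 15 min in the dark at room temperature. Phase distribution was read by flow cytometry.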
(In general: In flow cytometry, cells or beads pass a laser one at a time.)

The test system of test [4] is HCT-116. In words: Cell cycle arrest in human HCT116 cells assessed as accumulation at G1 phase at 5 uM after 8 to 12 hrs by propidium iodide staining-based flow cytometric method (reference value: 40%). It counts as functional. The procedure, abridged:
as §2

The test system of test [5] is HCT-116. In words: Cell cycle arrest in human HCT116 cells assessed as accumulation at S phase at 1.25 uM after 8 to 12 hrs by propidium iodide staining-based flow cytometric method (reference value: 43.38%). It is filed as functional. The gist of the method: as §2
Test [6] relates to HCT-116. Description: Cell cycle arrest in human HCT116 cells assessed as accumulation at G2/M phase at 2.5 uM after 8 to 12 hrs by propidium iodide staining-based flow cytometric method (reference value: 21.28%). It is filed as functional. The gist of the method: as §2
Test [7] relates to HCT-116. Description: Cell cycle arrest in human HCT116 cells assessed as accumulation at G1 phase at 1.25 uM after 8 to 12 hrs by propidium iodide staining-based flow cytometric method (reference value: 40%). It counts as functional. The procedure, abridged: as §2
The test system of test [8] is HCT-116. Description: Cell cycle arrest in human HCT116 cells assessed as accumulation at G2/M phase at 1.25 uM after 8 to 12 hrs by propidium iodide staining-based flow cytometric method (reference value: 21.28%). It is filed as functional. The gist of the method: as §2
For test [9], the system named is HCT-116. In words: Cell cycle arrest in human HCT116 cells assessed as accumulation at S phase at 5 uM after 8 to 12 hrs by propidium iodide staining-based flow cytometric method (reference value: 43.38%). It is filed as functional. The procedure, abridged: as §2
Test [10] relates to HCT-116. In words: Cell cycle arrest in human HCT116 cells assessed as accumulation at S phase at 2.5 uM after 8 to 12 hrs by propidium iodide staining-based flow cytometric method (reference value: 43.38%). It is filed as functional. The procedure, abridged: as §2
Test [11] deals with HCT-116. In words: Cell cycle arrest in human HCT116 cells assessed as accumulation at G1 phase at 2.5 uM after 8 to 12 hrs by propidium iodide staining-based flow cytometric method (reference value: 40%). It counts as functional. The gist of the method:
as §2

In test [12] the test system is HCT-116. In words: Cell cycle arrest in human HCT116 cells assessed as accumulation at G2/M phase after 8 to 12 hrs by propidium iodide staining-based flow cytometric method. It is filed as functional. The gist of the method: as §2

Broadly, the IC50 is the midpoint of a concentration-inhibition curve. Low readings indicate inhibition by little substance, high ones a need for much substance. Usually AC50 stands for the concentration at which the activity in the assay is half-maximal. Low values mean greater potency, high ones weaker potency.

Sequence of Pyruvate kinase PKM (P14618 whole entry): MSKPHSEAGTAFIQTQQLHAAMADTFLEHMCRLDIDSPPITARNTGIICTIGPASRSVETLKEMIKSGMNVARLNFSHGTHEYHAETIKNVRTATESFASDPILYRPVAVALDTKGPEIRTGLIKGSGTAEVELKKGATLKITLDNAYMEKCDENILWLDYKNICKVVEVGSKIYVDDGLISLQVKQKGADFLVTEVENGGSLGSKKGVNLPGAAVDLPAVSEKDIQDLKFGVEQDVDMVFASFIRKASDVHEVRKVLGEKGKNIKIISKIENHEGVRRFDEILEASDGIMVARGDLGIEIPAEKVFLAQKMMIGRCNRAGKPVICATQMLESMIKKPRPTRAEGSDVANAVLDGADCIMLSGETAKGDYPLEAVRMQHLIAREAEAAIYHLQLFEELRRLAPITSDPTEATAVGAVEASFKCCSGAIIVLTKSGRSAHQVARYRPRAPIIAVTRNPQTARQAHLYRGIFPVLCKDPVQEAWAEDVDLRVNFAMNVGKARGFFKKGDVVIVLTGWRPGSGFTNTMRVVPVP

For the compound `O=S(=O)(Nc1ccc(C2(O)CSC(=S)N2Cc2ccncc2)cc1)c1ccc2c(c1)OCCO2` (stereo unspecified), the IC50 in the test on HCT-116 [1] came to 660 nM; with PC-3, 700 nM; in the test with NCI-H1299, 750 nM; in the test on HeLa it was 470 nM; in [2], 8310 nM. This compound returned a half-maximal activity concentration (AC50) at Pyruvate kinase PKM of over 20000 nM.

For `COc1ccc(S(=O)(=O)Nc2ccc(C3(O)CSC(=S)N3Cc3cccnc3)cc2)cc1` (stereo unspecified), the IC50 with HCT-116 [1] worked out at 1750 nM; in the test on PC-3 it was 1070 nM; in the test with NCI-H1299 it was 960 nM; in the test on HeLa, 480 nM; in test [2] it was 8630 nM. Also, the AC50 on Pyruvate kinase PKM was found to be 4690 nM.

Turning to `Cc1ccncc1CN1C(=S)SCC1(O)c1ccc(NS(=O)(=O)c2ccc3c(c2)OCCO3)cc1` (stereo unspecified), the IC50 with HCT-116 [1] came to 410 nM; in the test with PC-3, 1530 nM; in the test on NCI-H1299, 510 nM; in the test on HeLa, 340 nM; in test [2] it was 7210 nM. In addition, the half-maximal activity concentration (AC50) at Pyruvate kinase PKM was over 20000 nM.

As to `O=S(=O)(Nc1ccc(C2(O)CSC(=S)N2Cc2cccnc2)cc1)c1ccc2c(c1)OCCO2` (stereo unspecified), the Activity in the test on HCT-116 [3] is recorded as 63.21%; in the test on HCT-116 [4], 11.58%; in the test with HCT-116 [5], 30.52%; in the test with HCT-116 [6], 56.76%; with HCT-116 [7], 20.37%; in the test on HCT-116 [8], 48.86%. The Activity is 27.65% in the test with HCT-116 [9], 23.99% in the test on HCT-116 [10], 17.35% with HCT-116 [11] and “Dose-dependent effect” in the test with HCT-116 [12]. The IC50 was 810 nM with HCT-116 [1]; 660 nM in the test with PC-3; 690 nM in the test on NCI-H1299; 460 nM with HeLa; 11800 nM in test [2]. This compound registered an AC50 on Pyruvate kinase PKM of 3140 nM.

With `O=S(=O)(Nc1ccc(C2(O)CSC(=S)N2Cc2cccnc2)cc1)c1ccc2ccccc2c1` (stereo unspecified), the IC50 stood at 1650 nM in the test on HCT-116 [1]; 1520 nM in the test on PC-3; 810 nM with NCI-H1299; 460 nM with HeLa; 8050 nM in test [2]. Moreover, the AC50 at Pyruvate kinase PKM is over 20000 nM.

On to `COc1cccc(S(=O)(=O)Nc2ccc(C3(O)CSC(=S)N3Cc3cccnc3)cc2)c1` (stereo unspecified), for which the IC50 in the test on HCT-116 [1] is 2620 nM; with PC-3, 930 nM; in the test with NCI-H1299, 930 nM; in the test on HeLa it was 590 nM; in [2] it was 6900 nM. Half-maximal activity on Pyruvate kinase PKM (AC50) was put at 5950 nM.

The values are drawn from ChEMBL document CHEMBL4138196, “Discovery and structure-activity relationship of novel 4-hydroxy-thiazolidine-2-thione derivatives as tumor cell specific pyruvate kinase M2 activators” (Eur J Med Chem, 2018).
